Compound activity from PubChem.
Hits are enriched below; roughly 1.9% of the tested compounds scored in any of these assays.
T cell HTS = modulators of CD8 T cell-vesicle binding, primary screen, mouse 2C CD8+ T cells, flow cytometry; AID 2052, 2009; 0.068% of 330,000 active; 2C CD8+ T cell-vesicle binding; active compounds read low; response (vesicle binding), % at 7 µM;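 active = response, share of CD8 T cells binding vesicles, and their 90th percentile fluorescence all below set limits, cut at about 80% in these data, passing the limit was not always enough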;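 also: values below 100% mean blocked vesicle binding to the CD8+ T cells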
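System: murine 2C transgenic CD8+ T lymphocytes; also added: QL9-loaded Drosophila micro-vesicles; times: binding 1.5 h at 37 °C; measured by: flow cytometry, PE anti-B7-1 (FL2) versus Alexa647 anti-CD8 (FL8), PFA-fixed; control set: Peptide-free naked vesicles (low) and QL9 vesicles with 0.7% DMSO vehicle (high)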
proKLK7 act = proKLK7 zymogen activators, primary screen, biochemical, fluorescence intensity | purified proKLK7, EDANS-DABCYL substrate fluorescence; 100% is mature enzyme control, 0% vehicle | 0.9% of 370,000 active | activation, % at 7 µM | Kallikrein-7 (Homo sapiens), P49862;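 active = activation above the mean of all tested compounds plus 3 SD, computed per campaign excluding outliers beyond control limits, cut at about 13% in these data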
Target sequence (P49862 whole entry, looked up): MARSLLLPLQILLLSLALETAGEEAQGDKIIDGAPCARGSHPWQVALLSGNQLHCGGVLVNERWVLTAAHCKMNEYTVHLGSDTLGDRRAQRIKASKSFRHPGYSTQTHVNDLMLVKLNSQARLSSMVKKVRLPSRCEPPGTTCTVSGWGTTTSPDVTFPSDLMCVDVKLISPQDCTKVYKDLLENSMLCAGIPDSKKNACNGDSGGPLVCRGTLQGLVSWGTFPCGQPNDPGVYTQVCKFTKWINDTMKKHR
Yeast superoxide = reduction of superoxide in aged yeast, primary screen, HTS; S. cerevisiae aged cells, superoxide DHE fluorescence; active compounds read low; superoxide response (% of plate mean), % at 10 µM; 0.18% of 330,000 active;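 active = superoxide response under a set limit, about three screen SD below normal, cut at about 65% in these data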;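 also: yeast aged for seven days with compound at 30 °C before DHE staining; 100% = average MFI of all compound-treated wells on the plate with controls excluded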
beta cell repl = inducers of MIN6 beta-cell proliferation, primary screen, ATP luminescence, uHTS. proliferation, % at 10 µM. 0.29% of 330,000 active. MIN6 cells proliferation, ATPlite luminescence, 48 h; cells starved in 0.2% serum; 100% = growth in 10% serum;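 active = compounds whose signal lies at least 3.5 SD above the mean of all wells on their plate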;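 also: 0% = DMSO-treated cells in low-serum medium and 100% = 10% serum control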
V-ATPase pHluor = regulators of yeast V-ATPase proton pumping, primary screen, pHLuorin cytosolic pH fluorescence; S. cerevisiae; response, % at 10 µM; 0.37% of 350,000 active; AID 504577, 2011; in the data active = response mostly above about 7.3%, no sharp cut-off; inactive = mostly below about 5.4%; also: actives read high
Rce1 inhib = yeast Rce1p protease inhibitors, primary screen, biochemical, fluorescence, cell-free homogeneous | AID 2563, 2010 | yeast membranes, quenched prenylated peptide cleavage fluorescence | 0.27% of 290,000 active | calls only | CAAX prenyl protease 2 (Saccharomyces cerevisiae (strain ATCC 204508 / S288c)), Q03530;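 active = fall in fluorescence gain of 50% or more versus controls, with final raw signal at or below 3038400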;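 also: plate controls were neutral control wells for no effect and wells lacking membranes for full effect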
Target sequence (Q03530 whole entry, looked up): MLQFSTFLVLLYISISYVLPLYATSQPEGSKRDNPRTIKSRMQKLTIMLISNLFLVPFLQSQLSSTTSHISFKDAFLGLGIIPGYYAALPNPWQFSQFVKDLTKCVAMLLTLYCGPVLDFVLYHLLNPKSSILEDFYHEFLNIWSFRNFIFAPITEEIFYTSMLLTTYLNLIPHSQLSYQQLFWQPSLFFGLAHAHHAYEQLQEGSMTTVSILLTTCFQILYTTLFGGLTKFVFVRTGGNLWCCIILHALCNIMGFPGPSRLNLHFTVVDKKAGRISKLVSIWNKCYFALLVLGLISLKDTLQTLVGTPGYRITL
* hit, by the source's call; i = inactive; x = no result shown; + = active, no number.

SMILES | T cell HTS | proKLK7 act | Yeast superoxide | beta cell repl | V-ATPase pHluor | Rce1 inhib
O=C(CN1CCN(Cc2ccc(Cl)cc2)C1=O)NCCCN1CCN(c2ccc(F)cc2)CC1 | 301 | 0 | 89 | -4 | 17* | i
CC(C)(C)NC(=S)NCc1ccc2c(c1)OCO2 | 267 | 0 | 92 | -1 | -3 | i
Cc1ccc(F)c(S(=O)(=O)NC(=O)C2(C)CCN2C(=O)Cc2ccccc2Cl)c1 (configuration not stated) | x | 0 | x | x | x | x
COc1ccc([N+](=O)[O-])cc1CSc1ccccn1 | 286 | 1 | 93 | -1 | -1 | +
O=C(Nc1ccc(S(=O)(=O)Nc2ccccc2)cc1)C1COc2ccccc2O1 (configuration not stated) | 647 | 0 | 90 | -3 | 0 | +
S=c1nc[nH]c2c1cnn2-c1ccccc1 | 297 | -1 | 87 | -2 | 0 | +
O=C(Nc1nc(-c2cccc3ccccc23)cs1)c1ccc2c(c1)S(=O)(=O)c1ccccc1C2=O | 114 | 0 | 127 | -6 | 21* | i
O=C(COc1ccc(Br)cc1)NCCN1CCCC1 | 202 | 0 | 99 | -1 | 3 | i
CCN(C(=O)COC(=O)c1c(C)c(-c2ccccc2)nc2ccccc12)C1CCS(=O)(=O)C1 (configuration not stated) | 73 | 0 | 97 | -1 | 1 | i
NC(=O)COc1ccc2oc(-c3ccccc3)cc(=O)c2c1 | x | 11 | x | x | 1 | i
O=S1(=O)CC(N2CCC(c3ccccc3)CC2)CN1Cc1cn(Cc2ccc(C(F)(F)F)cc2)nn1 (configuration not stated) | x | 1 | x | x | x | x
CCN(C(=O)COC(=O)c1cc(-c2cccs2)nc2ccccc12)C1CCS(=O)(=O)C1 (configuration not stated) | 650 | -65 | 119 | -4 | 1 | +
O=C(Nc1cccc2ccccc12)c1ccc(OC(=S)N2CCOCC2)cc1 | 420 | 0 | 102 | -4 | 9 | +
CCCN1CCN(C(=O)Cn2nc(C)n3c(cc4c(OC)cccc43)c2=O)CC1 | x | 2 | x | x | 4 | x
CC1=C(C(=O)OCCc2ccccc2)C(c2ccsc2)NC(=O)N1C (configuration not stated) | 152 | 0 | 102 | -3 | 23* | i
O=C(CNC(=O)c1ccccc1Cl)Nc1ccncc1 | 555 | 0 | 93 | -4 | 5 | x
COc1ccc(OC)c(S(=O)(=O)N2CCC3(CC2)CC(=O)c2ccccc2O3)c1 | 277 | 1 | 93 | 1 | 5 | i
Cc1ccc(N2C(=O)C(Cl)=C(N3CCCCCC3)C2=O)c(C)c1 | 0.0* | 0 | 97 | -2 | 0 | i
O=C(NCCc1ccccc1)OCc1cn(Cc2ccc(C(F)(F)F)cc2)nn1 | x | 1 | x | x | x | x
Nn1c(SC/C=C/c2ccccc2)nnc1-c1ccco1 | 222 | 0 | 91 | -2 | 18* | i
CC1(C)SC[C@H](C(=O)Nc2cccc(Cl)c2)N1C=O | 52* | 0 | 105 | -3 | -1 | i
COc1ccc(CCNC(=O)C2CCCN2C(=O)Nc2ccc(Cl)cc2)cc1OC (configuration not stated) | 356 | -1 | 93 | -1 | 1 | i
CCCN1CCC(NC(=O)Nc2ccc(F)cc2F)CC1 | 386 | 0 | 95 | -1 | 15* | i
Cc1ccc(S(=O)(=O)Nc2ccccc2C=Nc2cccc(C)c2C)cc1 | 0.0* | -5 | 115 | x | -2 | i
COc1ccc(NC(=O)Cc2ccc(Cl)cc2)cc1S(=O)(=O)N1CCCCC1 | 340 | 1 | 106 | -3 | -2 | x
SMILES | T cell HTS | proKLK7 act | Yeast superoxide | beta cell repl | V-ATPase pHluor | Rce1 inhib
CCCCNC1c2ccccc2C(=O)N1Cc1ccccc1 (configuration not stated) | 167 | 0 | 103 | 3 | 17* | i
O=[N+]([O-])c1cc(CN2CCN(c3ccccc3)CC2)c(O)c2ncccc12 | 394 | 0 | 124 | -4 | 6.6* | i
COc1ccc(/C=C/S(=O)(=O)NCc2ccccc2)c(CNC(=O)OC(C)(C)C)c1 | x | 0 | x | x | x | x
Cc1nc(CNC(=O)C2CCC(=O)N(CCc3ccc(Cl)cc3)C2)sc1C (configuration not stated) | 47* | 0 | 96 | 4 | -3 | i
Cc1cccc(NC(=O)c2cc(S(=O)(=O)N3CCCCC3)c[nH]2)c1C | 480 | 0 | 97 | -4 | 4 | +
COc1cc(NC(=O)Nc2nnc([C@@H]3C[C@H](O)[C@@H](CO)O3)s2)cc(OC)c1OC | x | 0 | x | x | x | x
Cc1ccc(CCNS(=O)(=O)c2ccc3c(c2)C(C)(C)C(=O)N3C)cc1 | 740 | 0 | 88 | -2 | 25* | i
CCN(CC)CCN(Cc1cc2cc3c(cc2[nH]c1=O)OCO3)C(=S)NCc1ccco1 | 205 | 0 | 98 | 1 | 2 | +
CC(=O)Nc1ccc(-c2ccnc3c2CC(C)(C(=O)Nc2ccc(F)c(Cl)c2)O3)cc1 (configuration not stated) | x | -1 | x | x | x | x
COc1ccc(C)c2sc(NC(=O)C3=COCCO3)nc12 | 516 | 0 | 88 | 1 | -4 | +
C/C(CC1(O)C(=O)Nc2ccccc21)=N\O (configuration not stated) | 344 | 0 | 99 | -2 | 7 | +
CCOC(=O)Cn1c(C)[n+](CC(=O)c2ccccc2)c2ccccc21 | 458 | -1 | 65* | -1 | -3 | i
COC(=O)c1cc2c(c3c4cc(C)ccc4n(S(=O)(=O)c4ccc(C)cc4)c13)C(=O)N(Cc1ccccc1)C2 | x | -1 | x | x | x | x
COc1ccc(-c2nc(CN3CCC(C(=O)NC4CCCc5ccccc54)CC3)c(C)o2)cc1OC (configuration not stated) | x | 1 | x | x | 13* | x
CCOC(=O)C[C@H]1c2ccccc2S(=O)(=O)N1Cc1cc(OC)c(OC)c(OC)c1 | 496 | 0 | 94 | -1 | 5 | +
O=C(O)Cn1c2ccccc2c2nc3ccccc3nc21 | x | x | x | x | -1 | x
O=S(=O)(CC(CN1CCOCC1)N1CCOCC1)c1ccccc1 (configuration not stated) | 673 | 0 | 120 | -1 | 4 | +
COc1ccc2cc(S(=O)(=O)c3ccccc3)c(=O)oc2c1 | 110 | -23 | 96 | -1 | -1 | i
COc1cc(-c2c(C#N)c(N)nc3c2c(C)nn3-c2ccc(C)c(C)c2)cc(OC)c1OC | 402 | -44 | 83 | -5 | 3 | +
CC(=O)Nc1cc(C(F)(F)F)ccc1Oc1cccc(Br)c1 | 246 | -1 | 94 | -5 | 3 | +
